In ChEMBL document CHEMBL1933048, “Inhibition of the pore-forming protein perforin by a series of aryl-substituted isobenzofuran-1(3H)-ones” (Bioorg Med Chem, 2012):
Calls of active or inactive are those of the source. The calls are words filed in the database; no cut-off is given here.

Key:
Type in all cases: cell-based
[1] = Cytotoxicity against human KHYG-1 NK cells assessed as cell viability at 20 uM after 18 to 24 hrs by trypan blue assay; conditions: read-out: Activity
Procedure, shortened: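 KHYG-1 NK cells were suspended at 4 × 10⁵ cells/mL in RPMI + 0.1% BSA and treated with compound at rt for 20 min. Instead of target cells, RPMI + 0.1% BSA was added, followed by 4 h at 37 °C. Cells were washed ×3 and kept in complete medium for 18–24 h at 37 °C. Trypan blue viable/total counts gave % viability vs a DMSO control. Values are the mean of ≥3 determinations.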

[2] = target: T1, Perforin-1 (Homo sapiens) (UniProt P14222); assay: Inhibition of perforin released from human KHYG-1 NK cells assessed as inhibition of perforin-mediated lysis of human K562 cells at 20 uM by [51Cr] release assay in absence of serum
T1 sequence (whole entry): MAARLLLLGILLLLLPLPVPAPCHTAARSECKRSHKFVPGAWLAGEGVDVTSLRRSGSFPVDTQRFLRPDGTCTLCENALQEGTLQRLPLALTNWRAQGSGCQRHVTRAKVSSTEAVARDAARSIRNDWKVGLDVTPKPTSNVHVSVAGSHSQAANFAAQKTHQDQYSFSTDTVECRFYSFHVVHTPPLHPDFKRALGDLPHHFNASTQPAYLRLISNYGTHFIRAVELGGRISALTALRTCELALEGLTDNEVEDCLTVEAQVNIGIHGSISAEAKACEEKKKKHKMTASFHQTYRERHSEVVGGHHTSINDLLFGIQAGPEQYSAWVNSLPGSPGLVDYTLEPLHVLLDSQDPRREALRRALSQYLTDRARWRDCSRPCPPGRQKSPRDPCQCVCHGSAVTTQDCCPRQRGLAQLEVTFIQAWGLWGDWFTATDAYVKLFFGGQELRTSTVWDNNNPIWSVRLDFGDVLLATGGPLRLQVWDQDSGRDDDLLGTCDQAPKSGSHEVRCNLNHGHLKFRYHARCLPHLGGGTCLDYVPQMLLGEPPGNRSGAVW
Procedure, shortened: (§1)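 KHYG-1 cells (4 × 10⁵/mL, RPMI + 0.1% BSA) received either BSA medium or 10% mouse serum final, then compound at 20 µM for 20 min at rt. K562 cells labelled with 75 µCi ⁵¹Cr (90 min, 37 °C) and washed were added at E:T 2:1 for 4 h at 37 °C. ⁵¹Cr release was gamma-counted. Specific lysis used spontaneous/maximum release, and inhibition was taken vs untreated control. Triplicate wells; ≥3 determinations.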

[3] = target: T1, Perforin-1 (Homo sapiens); assay: Inhibition of perforin released from human KHYG-1 NK cells assessed as inhibition of perforin-mediated lysis of human K562 cells at 20 uM by [51Cr] release assay in presence of 10% mouse serum; procedure, shortened: as §1
[4] = target: Pneumolysin (Streptococcus pneumoniae serotype 4 (strain ATCC BAA-334 / TIGR4)) (UniProt P0C2J9); assay: Inhibition of Streptococcus pneumoniae pneumolysin-mediated lysis of Jurkat cells assessed as [51Cr] release at 20 uM […] for 30 mins followed by incubation with [51Cr]-labeled Jurkat cells by gamma counting
Pneumolysin (Streptococcus pneumoniae serotype 4 (strain ATCC BAA-334 / TIGR4)), sequence (P0C2J9 whole entry): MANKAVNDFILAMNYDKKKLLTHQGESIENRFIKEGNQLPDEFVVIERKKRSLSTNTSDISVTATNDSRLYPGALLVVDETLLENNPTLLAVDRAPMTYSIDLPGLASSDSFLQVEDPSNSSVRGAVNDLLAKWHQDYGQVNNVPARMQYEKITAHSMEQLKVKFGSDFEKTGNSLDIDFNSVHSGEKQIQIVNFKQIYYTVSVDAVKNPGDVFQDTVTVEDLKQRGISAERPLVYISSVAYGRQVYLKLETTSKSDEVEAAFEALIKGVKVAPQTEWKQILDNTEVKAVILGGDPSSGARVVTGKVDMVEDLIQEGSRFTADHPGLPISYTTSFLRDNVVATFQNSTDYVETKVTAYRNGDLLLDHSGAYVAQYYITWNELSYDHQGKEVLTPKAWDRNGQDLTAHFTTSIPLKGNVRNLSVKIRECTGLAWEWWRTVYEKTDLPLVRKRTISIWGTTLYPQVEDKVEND
Procedure, shortened: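 Single 20 µM concentration, preincubated 30 min with pneumolysin in place of perforin, with DMSO as negative control. Jurkat cells were labelled 1 h with 100 µCi ⁵¹Cr, washed three times, and resuspended at 1 × 10⁵ cells/mL in RPMI with 0.1% BSA. Labelled cells were then added for 4 h at 37 °C, and supernatant radioactivity was gamma-counted.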

[5] = target: T1, Perforin-1 (Homo sapiens); assay: Inhibition of recombinant perforin-mediated lysis of Jurkat cells assessed as [51Cr] release at 20 uM preincubated with perforin for 30 mins followed by incubation with [51Cr]-labeled Jurkat cells by gamma counting
Procedure, shortened: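 Compound at 20 µM was preincubated with recombinant perforin for 30 min, with DMSO as negative control. Jurkat cells were labelled with 100 µCi ⁵¹Cr for 1 h, washed ×3 and used at 1 × 10⁵/mL in RPMI + 0.1% BSA. They were added and incubated for 4 h at 37 °C. Supernatant radioactivity was measured by gamma counting. Triplicate points.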

SMILES | viability at 20 µM [1] | inhibition [2] | inhibition [3] | inhibition [4] | inhibition [5]
O=C1NC(=S)N/C1=C/c1ccc2ccc(-c3ccc4c(c3)COC4=O)cc2n1 | 59% | 52% | 38% | – | –
O=C1NC(=S)N/C1=C/c1ccc(-c2ccc3c(c2)COC3=O)s1 | 88% | 53% | 38.9% | – | –
O=C1NC(=S)N/C1=C/c1ccc2cc(-c3ccc4c(c3)COC4=O)ccc2n1 | 48.5% | 60% | 35% | – | –
O=C1NC(=S)N/C1=C/c1cc2cc(-c3ccc4c(c3)COC4=O)ccc2o1 | 29.9% | 61% | 35% | – | –
Cc1cc2c(c(=S)[nH]1)C(=O)OC2=Cc1csc2ccccc12 | 77% | 41% | 10.3% | – | –
O=C1NC(=S)NC(=O)C1=Cc1ccc(-c2ccc3c(c2)COC3=O)s1 | 38% | 91% | 73% | – | –
O=C1NC(=S)N/C1=C/c1cc(-c2ccc3c(c2)COC3=O)ns1 | 57% | 45% | 26% | – | –
O=C1NC(=O)/C(=C\c2ccc(-c3ccc4c(c3)COC4=O)s2)S1 | 19% | 36% | 12% | – | –
O=C1NC(=S)N/C1=C/c1cc2ccc(-c3ccc4c(c3)COC4=O)cc2[nH]1 | 10% | 100% | 100% | – | –
O=C1NC(=S)N/C1=C/c1cc2cc(-c3ccc4c(c3)COC4=O)ccc2[nH]1 | 23.2% | 91% | 83% | – | –
O=C1NC(=O)C(=Cc2ccc(-c3ccc4c(c3)COC4=O)s2)C(=O)N1 | 77.6% | 52% | 10% | – | –
O=C1NC(=S)N/C1=C/c1csc(-c2ccc3c(c2)COC3=O)n1 | 25% | 11% | 2% | – | –
O=C1NC(=S)N/C1=C/c1ccc(-c2ccc3c(c2)COC3=O)cc1 | 59% | 28% | 30% | – | –
O=C1NC(=S)N/C1=C/c1cc(-c2ccc3c(c2)COC3=O)cs1 | 55% | 49% | 42% | – | –
O=C1NC(=S)N/C1=C/c1cc(-c2ccc3c(c2)COC3=O)no1 | 63% | 41% | 23% | – | –
O=C1NC(=S)N/C1=C/c1ccc(-c2ccc3c(c2)COC3=O)o1 | 66% | 74% | 23% | inactive | Active
O=C1NC(=S)N/C1=C/c1cc2cc(-c3ccc4c(c3)COC4=O)ccc2s1 | 27% | 51% | 17% | – | –
O=C1NC(=S)N/C1=C/c1cc2ccc(-c3ccc4c(c3)COC4=O)cc2s1 | 19.7% | 46% | 25% | – | –
O=C1NC(=O)/C(=C\c2ccc(-c3ccc4c(c3)COC4=O)s2)N1 | 91.5% | 54% | 64% | – | –
O=C1NC(=S)N/C1=C/c1nc(-c2ccc3c(c2)COC3=O)cs1 | 91% | 30% | 13% | – | –
O=C1NC(=S)N/C1=C/c1cnc(-c2ccc3c(c2)COC3=O)s1 | 68% | 45% | 27% | – | –
O=C1NC(=S)N/C1=C/c1ccc(-c2ccc3c(c2)COC3=O)cn1 | 92% | 37% | 20% | – | –
